A short description of experiment [1]: Effective concentration determined in calcium mobilization assay. The class given is functional. In short, it runs like this:
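Calcium flux in 2×10^5 eosinophils preloaded with Fluo-3AM, stimulated with 10 nM eotaxin, compound 0.0001–1 μM, in RPMI 1640 with 0.1% BSA, 20 mM HEPES and 2.5 mM probenecid; fluorescence read on a fluorescent imaging plate reader.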
For orientation: A change in cytosolic calcium serves as a functional read-out for many receptors and channels.

For experiment [2], the target named is T1, C-C chemokine receptor type 3 (Homo sapiens, UniProt P51677).
T1 sequence (P51677 whole entry): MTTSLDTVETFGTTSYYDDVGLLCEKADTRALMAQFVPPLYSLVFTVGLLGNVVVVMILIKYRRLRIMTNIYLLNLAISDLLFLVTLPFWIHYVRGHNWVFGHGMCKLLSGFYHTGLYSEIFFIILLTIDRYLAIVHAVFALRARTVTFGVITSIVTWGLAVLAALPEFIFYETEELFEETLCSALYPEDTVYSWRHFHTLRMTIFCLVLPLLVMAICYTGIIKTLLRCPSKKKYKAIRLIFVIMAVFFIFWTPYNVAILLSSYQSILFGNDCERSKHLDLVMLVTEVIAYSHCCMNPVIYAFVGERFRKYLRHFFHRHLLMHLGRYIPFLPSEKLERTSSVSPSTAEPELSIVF
As to the kind of experiment: Inhibitory concentration against C-C chemokine receptor type 3 using human [125I]eotaxin. In short, it runs like this: (§1)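 Displacement of 150 pM 125I-labeled human eotaxin from CHO cells (5×10^5 per well), compound 0.0001–1 μM, in RPMI 1640 with 0.5% BSA, 10 mM HEPES, 5 mM MgCl2; filter plates pretreated with 5 μg/mL protamine in PBS pH 7.2. 30 min at room temperature, vacuum filtration, three washes with binding buffer plus 0.5 M NaCl, bound label by liquid scintillation counting.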

A short description of experiment [3]: Effect on chemotaxis of eosinophils was determined. The class given is functional.
Experiment [4] addresses 5-hydroxytryptamine receptor 2A (Homo sapiens, UniProt P28223). Nature of the experiment: Inhibition of binding to serotonin 5-hydroxytryptamine 2A receptor.
In experiment [5] the target is T2, C-C chemokine receptor type 3 (Homo sapiens) (UniProt P51677).
T2 sequence (whole entry): T1 sequence (P51677 whole entry)
Nature of the experiment: Inhibitory concentration of compound against C-C chemokine receptor type 3 was determined using human [125I]eotaxin. The note with it: concentration not given here. The method, boiled down:
as §1

Experiment [6] addresses CC chemokine receptor 3 (Homo sapiens). As to the kind of experiment: Binding affinity against CC chemokine receptor 3 was determined using human [125I]-eotaxin.

Each structure is given as a SMILES string. Bounds are passed on as bounds.

The results in this text go back to ChEMBL document CHEMBL1137845, “Discovery of N-propylurea 3-benzylpiperidines as selective CC chemokine receptor-3 (CCR3) antagonists” (Bioorg Med Chem Lett, 2004).

5-hydroxytryptamine receptor 2A, sequence (P28223 whole entry): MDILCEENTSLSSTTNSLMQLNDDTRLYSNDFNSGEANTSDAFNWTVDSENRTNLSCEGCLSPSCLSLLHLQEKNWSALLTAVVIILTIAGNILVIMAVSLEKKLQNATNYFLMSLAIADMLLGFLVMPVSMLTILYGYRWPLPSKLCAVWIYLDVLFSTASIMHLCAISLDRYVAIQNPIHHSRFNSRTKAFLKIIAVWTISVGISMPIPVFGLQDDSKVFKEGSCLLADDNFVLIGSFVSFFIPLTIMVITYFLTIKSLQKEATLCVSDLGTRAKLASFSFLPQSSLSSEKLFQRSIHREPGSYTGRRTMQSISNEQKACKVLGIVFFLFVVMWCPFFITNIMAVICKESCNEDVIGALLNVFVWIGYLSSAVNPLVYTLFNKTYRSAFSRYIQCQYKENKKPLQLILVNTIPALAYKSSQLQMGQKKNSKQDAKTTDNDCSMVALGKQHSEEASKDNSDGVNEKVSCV

Take `CNC(=O)c1cc(NC(=O)NCCCN2CCC[C@@H](Cc3ccc(F)cc3)C2)cc(-c2nnnn2C)c1`: the values for the EC50 in experiment [1] and in experiment [3] were 0.6 nM and under 1 nM, respectively. Besides, half-maximal inhibition in experiment [2] (IC50) was put at 0.7 nM.
As to `N#Cc1cccc(NC(=O)NCCCN2CCCC(Cc3ccccc3F)C2)c1` (stereo unspecified), in experiment [4], the Ki (commonly the equilibrium dissociation constant of an inhibitor or competing ligand from its target) stood at 2240 nM. Further, the half-maximal inhibitory concentration (IC50) (in general, the concentration at which inhibition is half-maximal) in experiment [2] was 38 nM.
`CC(=O)c1cccc(NC(=O)NCCCN2CC3CCC2[C@@H](Cc2ccc(F)cc2)C3)c1` (stereo partly specified): in experiment [2], the IC50 came to 169 nM.
Consider `COc1cccc(NC(=O)NCCCN2CCC(Cc3ccc(F)cc3)CC2)c1`, for which the affinity in experiment [4], expressed as Ki, was 224 nM.
Turning to `O=C(NCCCN1CCC[C@@H](Cc2ccc(F)cc2)C1)Nc1cccc(-c2cnco2)c1`, in experiment [2], the IC50 worked out at 7.9 nM.
As for `CC(=O)c1cccc(NC(=O)NCCCN2CC3CCC2[C@H](Cc2ccc(F)cc2)C3)c1` (stereo partly specified), it took 802 nM to reach half-maximal inhibition in experiment [2] (IC50).
`Cn1nnnc1-c1cc(NC(=O)NCCCN2CCC[C@@H](Cc3ccc(F)cc3)C2)cc(-c2nnnn2C)c1`: the EC50 – broadly, the midpoint of the concentration-response curve – was determined as 0.76 nM in experiment [1] and 0.4 nM in experiment [3]. Besides, in experiment [2], 0.7 nM corresponded to half-maximal inhibition (IC50).
In the case of `COc1cccc(NC(=O)NCCCN2CCC(Cc3ccccc3)CC2)c1`, the Ki in experiment [4] stood at 613 nM.
`CC(=O)c1cccc(NC(=O)NCCCN2CC3(Cc4ccc(F)cc4)CCC2CC3)c1` came in with an IC50 in experiment [2] of 39 nM.
As for `Cc1cc(NC(=O)NCCCN2CCC[C@@H](Cc3ccc(F)cc3)C2)cc(-c2nnnn2C)c1`, the figures for the EC50 in experiment [1] and in experiment [3] were 0.9 nM and 1 nM, respectively. This compound showed an IC50 in experiment [2] of 1.5 nM.
In experiment [2], `CCn1nnnc1-c1cccc(NC(=O)NCCCN2CCC[C@@H](Cc3ccc(F)cc3)C2)c1` came in with an IC50 of 1.2 nM.
Same read-out and setting: for `CC(=O)c1cccc(NC(=O)NCCCN2CCC[C@H](Cc3ccc(F)cc3)C2)c1` the value was 39 nM.
On to `N#Cc1cccc(NC(=O)NCCCN2CCCC(CCc3ccccc3)C2)c1` (stereo unspecified), for which, in experiment [5], the inhibition (as a rule, the share of the control response that was lost under treatment) is 66%.
Compound `COc1cccc(NC(=O)NCCCN2CCCC(CCc3ccccc3)C2)c1` (stereo unspecified) registered an IC50 in experiment [6] of 787 nM. Besides, in experiment [5], the inhibition came to 84%.
Consider `COc1cccc(NC(=O)NCCCN2CCCC(Cc3ccccc3)C2)c1` (stereo unspecified), for which, in experiment [4], the Ki stood at 913 nM. For the same compound, half-maximal inhibition in experiment [2] (IC50) required 55 nM.
The compound `Cn1nnnc1-c1cc(CO)cc(NC(=O)NCCCN2CCC[C@@H](Cc3ccc(F)cc3)C2)c1` displayed an IC50 in experiment [2] of 0.9 nM.
With `CC(=O)c1cccc(NC(=O)NCCCN2CCC[C@@H](Cc3ccc(F)cc3)C2)c1`, the values for the EC50 in experiment [1] and in experiment [3] were 2.4 nM and 25 nM, respectively. This compound displayed a Ki in experiment [4] of 1350 nM. The same compound showed a 50% inhibitory concentration (IC50) in experiment [2] of 2.5 nM.
Compound `CC(=O)c1cccc(NC(=O)NCCCN2C[C@@H]3C[C@@H](c4ccc(F)cc4)[C@@H]3C2)c1` gave an inhibition in experiment [5] of 68%.
In experiment [4], `N#Cc1cccc(NC(=O)NCCCN2CCC(Cc3ccc(F)cc3)C2)c1` (stereo unspecified) gave a Ki of 178 nM. Further, the IC50 in experiment [2] stood at 31 nM.
`CC(=O)c1cc(NC(=O)NCCCN2CCC[C@@H](Cc3ccc(F)cc3)C2)cc(C(C)=O)c1`: in experiment [2], the IC50 turned out to be 1.2 nM. For the same compound, in experiment [3], the EC50 was 3 nM.
In turn, `N#Cc1cccc(NC(=O)NCCCN2CCCC(Cc3ccc(F)cc3F)C2)c1` (stereo unspecified) gave a Ki in experiment [4] of 2350 nM. In experiment [2], this compound returned an IC50 of 19 nM.
Turning to `Cn1nnnc1-c1cccc(NC(=O)NCCCN2CCC[C@@H](Cc3ccc(F)cc3)C2)c1`, the EC50 is 1.3 nM in experiment [1] and 3.2 nM in experiment [3]. In addition, 0.6 nM corresponded to half-maximal inhibition in experiment [2] (IC50).
The compound `CC(=O)c1cccc(NC(=O)NCCCN2C[C@@H]3Cc4ccc(F)cc4C[C@H]3C2)c1` returned an IC50 in experiment [2] of 49 nM.
In experiment [5], `COc1cccc(NC(=O)NCCCN2CCOC(Cc3ccccc3)C2)c1` (stereo unspecified) showed an inhibition of 14%.
On to `O=C(NCCCN1CCC[C@@H](Cc2ccc(F)cc2)C1)Nc1cccc(-n2ccnc2)c1`, for which the IC50 in experiment [2] was found to be 7.1 nM.
In experiment [4], `N#Cc1cccc(NC(=O)NCCCN2CCC(Cc3ccc(F)cc3)CC2)c1` displayed a Ki of 167 nM.
Turning to `O=C(NCCCN1CCC[C@@H](Cc2ccc(F)cc2)C1)Nc1cccc(-c2nnco2)c1`, the EC50 in experiment [1] was 45 nM. For the same compound, the IC50 in experiment [2] is 3.6 nM.
As to `Cn1nnnc1-c1cc(Br)cc(NC(=O)NCCCN2CCC[C@@H](Cc3ccc(F)cc3)C2)c1`, the EC50 in experiment [1] was 3.4 nM; in experiment [3], under 1 nM. Further, in experiment [2], the IC50 turned out to be 3.1 nM.
`CC(=O)c1cc(NC(=O)NCCCN2CCC[C@@H](Cc3ccc(F)cc3)C2)cc(-c2nnnn2C)c1`: the IC50 in experiment [2] is 2.6 nM.
As for `Cn1nnnc1-c1cc(NC(=O)NCCCN2CCC[C@@H](Cc3ccc(F)cc3)C2)cc(-c2ccccc2)c1`, the IC50 in experiment [2] is 2.4 nM.
With `CC(=O)c1cccc(NC(=O)NCCCN2[C@@H]3CC[C@H]2C[C@@H](Cc2ccc(F)cc2)C3)c1` (stereo in doubt; 22), the half-maximal inhibitory concentration (IC50) in experiment [2] came to 47 nM.
With `CC(C)n1nnnc1-c1cccc(NC(=O)NCCCN2CCC[C@@H](Cc3ccc(F)cc3)C2)c1`, the IC50 in experiment [2] was 3.1 nM.
`N#Cc1cccc(NC(=O)NCCCN2CCOC(Cc3ccccc3)C2)c1` (stereo unspecified): in experiment [5], the inhibition was determined as 36%.
`N#Cc1cccc(NC(=O)NCCCN2CCCC(Cc3ccc(F)cc3)C2)c1` (stereo unspecified) displayed a Ki in experiment [4] of 2310 nM. The same compound showed an IC50 in experiment [2] of 29 nM.
Regarding `N#Cc1cccc(NC(=O)NCCCN2CCCC(Cc3ccc(C(F)(F)F)cc3)C2)c1` (stereo unspecified), the inhibition in experiment [5] turned out to be 11%.
Compound `N#Cc1cccc(NC(=O)NCCCN2CCCC(Cc3cccc(F)c3)C2)c1` (stereo unspecified) registered an IC50 in experiment [2] of 243 nM.
In experiment [4], `N#Cc1cccc(NC(=O)NCCCN2CCC(Cc3ccccc3)CC2)c1` gave a Ki of 770 nM.
On the same count and under the same terms, for `CC(=O)c1cccc(NC(=O)NCCCN2CCC(Cc3ccc(F)cc3)CC2)c1` the value was 193 nM.
In turn, `CC(=O)c1cccc(NC(=O)NCCCN2[C@@H]3CC[C@H]2C[C@@H](Cc2ccc(F)cc2)C3)c1` (stereo in doubt; 21) yielded an IC50 in experiment [2] of 7.4 nM.
On to `CC(=O)c1cccc(NC(=O)NCCCN2CCN(C(C)=O)C(Cc3ccc(F)cc3)C2)c1` (stereo unspecified), for which, in experiment [5], the inhibition came out at 0%.
Consider `CC(=O)c1cccc(NC(=O)NCCCN2C[C@H]3Cc4ccc(F)cc4C[C@H]3C2)c1`, for which the IC50 in experiment [2] was found to be 56 nM.
In turn, `N#Cc1cccc(NC(=O)NCCCN2CCCC(Cc3ccccc3)C2)c1` (stereo unspecified) gave a Ki in experiment [4] of 2940 nM. For the same compound, in experiment [2], the IC50 was determined as 41 nM.
`COc1cccc(CC2CCCN(CCCNC(=O)Nc3cccc(C#N)c3)C2)c1` (stereo unspecified): in experiment [5], the inhibition stood at 31%.
In experiment [2], `Cn1nnnc1-c1cc(NC(=O)NCCCN2CCC[C@@H](Cc3ccc(F)cc3)C2)cc(C(F)(F)F)c1` had a 50% inhibitory concentration (IC50) of 1.2 nM.
